Laboratory results published in ChEMBL document CHEMBL1212693, “Dorsomorphin inhibits BMP signals required for embryogenesis and iron metabolism” (Nat Chem Biol, 2008).
pIC50: −log10 of the molar value. The source made the active and inactive calls. The calls are words filed in the database; no cut-off is given here.

How the values were obtained:
Mus musculus [1] = organism: Mus musculus; experiment: Inhibition of BMPR1-mediated Smad-1 phosphorylation in BMP7-stimulated mouse BMPR2 deficient PASMC at 4 uM treated 30 mins before BMP7 challenge measured after 30 mins by immunoblot analysis
In short: (§1)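 PASMCs (wild-type or BMPR-II–deficient) were kept 24 h in RPMI with 0.5% FCS, preincubated 30 min with compound or vehicle, then stimulated 30 min with recombinant BMP (10 ng ml−1). Extracts in SDS-lysis buffer were immunoblotted for phospho-SMAD1/5/8, with total SMAD1 and α-tubulin as loading controls. Bands were quantitated by phosphorimager.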

Mus musculus [2] = organism: Mus musculus; experiment: Inhibition of BMPR1-mediated Smad-5 phosphorylation in BMP2-stimulated mouse PASMC at 4 uM treated 30 mins before BMP2 challenge measured after 30 mins by immunoblot analysis
In short: (§2)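 Wild-type mouse PASMCs were kept in RPMI with 0.5% FCS for 24 h. They were preincubated with compound or vehicle for 30 min, then stimulated for 30 min with recombinant BMP2, BMP4, BMP6 or BMP7 at 10 ng ml−1. Lysates in SDS buffer were immunoblotted with anti-phospho-SMAD1/5/8. Total SMAD1 and α-tubulin served as loading controls, and bands were quantified by phosphorimager.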

Mus musculus [3] = organism: Mus musculus; experiment: Inhibition of BMPR1-mediated Smad-5 phosphorylation in BMP7-stimulated mouse BMPR2 deficient PASMC at 4 uM treated 30 mins before BMP7 challenge measured after 30 mins by immunoblot analysis
Mus musculus [4] = organism: Mus musculus; experiment: Inhibition of BMPR1-mediated Smad-8 phosphorylation in BMP6-stimulated mouse BMPR2 deficient PASMC at 4 uM treated 30 mins before BMP6 measured after 30 mins by immunoblot analysis
Danio rerio [5] = organism: Danio rerio; experiment: Inhibition of BMPR1 in zebrafish assessed as penetrance of moderate embryonic axis dorsalization at 7.5 uM treated at 3 hrs post-fertilization measured at 48 hrs; parameters: scale not given: the % may be the effect or the level left
Hep 3B2 = experiment: Inhibition of BMPR1-mediated Id1 mRNA expression in IL6-stimulated human Hep3B cells at 10 uM treated 30 mins before IL6 challenge measured after 6 hrs by qRT-PCR analysis; type: cell-based
In short: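 Hep3B cells were grown in α-MEM with 10% FBS, then incubated 6 h in α-MEM with 1% fetal calf serum, with or without dorsomorphin and human IL-6 (100 ng ml−1). RNA was Trizol-extracted. Id1 mRNA was measured by qRT-PCR, normalized to 18S rRNA or β-actin mRNA. Triplicate measurements, mean ± s.d.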

Danio rerio [6] = organism: Danio rerio; experiment: Inhibition of BMPR1 in zebrafish assessed as severity of embryonic axis dorsalization at 10 uM treated at 2 to 8 hrs post-fertilization measured at 48 hrs; parameters: scale not given: the % may be the effect or the level left
Mus musculus [7] = organism: Mus musculus; experiment: Inhibition of BMPR1-mediated MAPK p38 phosphorylation in BMP4-stimulated mouse PASMC treated 30 mins before BMP4 challenge measured after 30 mins by immunoblot analysis
In short: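 Mouse PASMCs were held 24 h in 0.5% FCS RPMI, preincubated 30 min with a dose range of compound, then stimulated 30 min with BMP4. Phospho-SMAD1/5/8 and phospho-p38 were detected by immunoblot and quantitated by phosphorimager (RLU). IC50 was derived from a Hill plot of phospho-SMAD1/5/8 inhibition.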

Mus musculus [8] = organism: Mus musculus; experiment: Inhibition of ALK6-mediated Id1 promoter activity in BMPR2 deficient mouse PASMC at 10 uM by immunoblot analysis
In short: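 BMPR-II–deficient mouse PASMCs at 50% confluence co-transfected with Id1 promoter firefly luciferase (BRE-Luc, 0.3 µg), caALK2, caALK3 or caALK6 (0.6 µg), and pRL-TK Renilla (0.2 µg). Compound (4–10 µM) or vehicle added 1 h after transfection. Activity read as firefly/Renilla ratio by dual luciferase assay; n = 3, mean ± s.d.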

Danio rerio [9] = experiment: Inhibition of iron-dextran conjugate-induced Smad-5 phosphorylation in zebrafish at 23 ug/g, iv after 1 hr relative to control; type: functional
Mus musculus [10] = organism: Mus musculus; experiment: Inhibition of BMPR1-mediated Smad-8 phosphorylation in BMP2-stimulated mouse PASMC at 4 uM treated 30 mins before BMP2 challenge measured after 30 mins by immunoblot analysis; in short: as §2
Danio rerio [11] = organism: Danio rerio; experiment: Inhibition of BMPR1 in zebrafish assessed as penetrance of moderate embryonic axis dorsalization at 10 uM treated continuously from 2 hrs post-fertilization measured after 48 hrs; parameters: scale not given: the % may be the effect or the level left
In short: (§3)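 Compound added at the stated times and concentrations. Gross morphology scored visually at up to 48 h.p.f. for dorsalization of the embryonic axis.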

Mus musculus [12] = organism: Mus musculus; experiment: Inhibition of BMPR1-mediated Smad-5 phosphorylation in BMP6-stimulated mouse PASMC at 4 uM treated 30 mins before BMP6 challenge measured after 30 mins by immunoblot analysis; in short: as §2
Mus musculus [13] = organism: Mus musculus; experiment: Inhibition of BMPR1-mediated Smad-1 phosphorylation in BMP2-stimulated mouse PASMC at 4 uM treated 30 mins before BMP2 challenge measured after 30 mins by immunoblot analysis; in short: as §1
Mus musculus [14] = organism: Mus musculus; experiment: (§4) Inhibition of BMPR1-mediated Smad-8 phosphorylation in BMP4-stimulated mouse PASMC treated 30 mins before BMP4 challenge measured after 30 mins by immunoblot analysis
In short: (§5)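 Mouse PASMCs were held 24 h in RPMI with 0.5% FCS. They were preincubated 30 min with test agent, noggin or vehicle, then exposed to recombinant BMP4 for 30 min. SDS lysates were immunoblotted for phospho-SMAD1/5/8 and bands quantified by phosphorimager. Dose-dependence was fitted as a Hill plot.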

[15] = as §4; in short: as §5
Mus musculus [16] = organism: Mus musculus; experiment: Inhibition of ALK3-mediated Smad-8 phosphorylation in BMPR2 deficient mouse PASMC at 10 uM by immunoblot analysis
In short: (§6)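 BMPR-II–deficient mouse PASMCs (RPMI, 10% FBS) transiently transfected with constitutively active ALK2, ALK3 or ALK6 cDNA, or plasmid-only control. Incubated with or without compound (10 µM). Extracts lysed in SDS buffer, run on SDS-PAGE and immunoblotted for phospho-SMAD1/5/8; quantitated by phosphorimager.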

Danio rerio [17] = organism: Danio rerio; experiment: Inhibition of BMPR1 in zebrafish assessed as severity of embryonic axis dorsalization at 10 uM treated at 2 to 4 hrs post-fertilization measured at 48 hrs; parameters: scale not given: the % may be the effect or the level left
Mus musculus [18] = organism: Mus musculus; experiment: Inhibition of ALK6-mediated Smad-8 phosphorylation in BMPR2 deficient mouse PASMC at 10 uM by immunoblot analysis; in short: as §6
Danio rerio [19] = organism: Danio rerio; experiment: Inhibition of BMPR1 in zebrafish assessed as penetrance of normal embryonic axis dorsalization at 10 uM treated at 4 to 8 hrs post-fertilization measured at 48 hrs; parameters: scale not given: the % may be the effect or the level left
Danio rerio [20] = organism: Danio rerio; experiment: Inhibition of BMPR1 in zebrafish assessed as penetrance of mild embryonic axis dorsalization at 10 uM treated continuously from 6 hrs post-fertilization measured at 48 hrs; parameters: scale not given: the % may be the effect or the level left; in short: as §3
Mus musculus [21] = organism: Mus musculus; experiment: Inhibition of BMPR1-mediated Smad-8 phosphorylation in BMP7-stimulated mouse BMPR2 deficient PASMC at 4 uM treated 30 mins before BMP7measured after 30 mins by immunoblot analysis
Danio rerio [22] = organism: Danio rerio; experiment: Inhibition of BMPR1 in zebrafish assessed as severity of embryonic axis dorsalization at 10 uM treated continuously from 6 hrs post-fertilization measured at 48 hrs; parameters: scale not given: the % may be the effect or the level left
Mus musculus [23] = organism: Mus musculus; experiment: Inhibition of BMPR1-mediated Smad-5 phosphorylation in BMP2-stimulated mouse BMPR2 deficient PASMC at 4 uM treated 30 mins before BMP2 challenge measured after 30 mins by immunoblot analysis

**Q.** Which results are given for c1cc(-c2cnn3cc(-c4ccc(OCCN5CCCCC5)cc4)cnc23)ccn1 [DORSOMORPHIN]?
**A.** inhibition (Mus musculus [1]): Active; inhibition (Mus musculus [2]): Active; inhibition (Mus musculus [3]): Active; inhibition (Mus musculus [4]): Active; Activity (Danio rerio [5]): 42%; inhibition (Hep 3B2): Active; Activity (Danio rerio [6]): 100%; inhibition (Mus musculus [7]): inactive; inhibition (Mus musculus [8]): Dose-dependent effect; fold change (FC) (Danio rerio [9]): 3; inhibition (Mus musculus [10]): Active; Activity (Danio rerio [11]): 0%; inhibition (Mus musculus [12]): Active; inhibition (Mus musculus [13]): Active; inhibition (Mus musculus [14]): Dose-dependent effect; pIC50 [15]: 6.33; inhibition (Mus musculus [16]): Active; Activity (Danio rerio [17]): 0%; inhibition (Mus musculus [18]): Active; Activity (Danio rerio [19]): 0%; Activity (Danio rerio [20]): 22%; inhibition (Mus musculus [21]): Active; Activity (Danio rerio [22]): 0%; inhibition (Mus musculus [23]): Active
